According to ChEMBL document CHEMBL1141198, “Design and synthesis of tri-ring P3 benzamide-containing aminonitriles as potent, selective, orally effective inhibitors of cathepsin K” (J Med Chem, 2005):

What was measured:
Cathepsin B = Cathepsin B (Homo sapiens, UniProt P07858); assay: Inhibitory constant against human cathepsin B using Boc-Leu-Lys-Arg-AMC substrate; conditions: read-out: Ki app
[1] = target: Cathepsin K (Homo sapiens) (UniProt P43235); assay: Inhibitory constant against human cathepsin K using Z-Phe-Arg-AMC substrate; conditions: read-out: Ki app
Procathepsin L = Procathepsin L (Homo sapiens, UniProt P07711); assay: Inhibitory constant against human cathepsin L using Z-Phe-Arg-AMC substrate; conditions: read-out: Ki app
Chain of Procathepsin L (P07711 whole entry): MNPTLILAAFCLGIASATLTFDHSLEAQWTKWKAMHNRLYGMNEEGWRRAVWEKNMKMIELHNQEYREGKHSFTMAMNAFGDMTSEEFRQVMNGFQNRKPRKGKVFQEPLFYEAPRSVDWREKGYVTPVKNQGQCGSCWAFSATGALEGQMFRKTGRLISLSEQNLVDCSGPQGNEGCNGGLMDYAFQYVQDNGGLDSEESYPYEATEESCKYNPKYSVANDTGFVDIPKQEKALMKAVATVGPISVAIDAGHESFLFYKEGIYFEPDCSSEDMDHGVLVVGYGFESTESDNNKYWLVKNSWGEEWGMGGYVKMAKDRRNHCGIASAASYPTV
Summary of the method: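 Recombinant human cathepsin L at 500 pM in 50 mM MES pH 5.5, 2.5 mM DTT, 2.5 mM EDTA, 10% DMSO. Enzyme preincubated with inhibitor (8 concentrations) 30 min at 21–24 °C. Reaction started with 10 μM Z-Phe-Arg-AMC; AMC fluorescence (ex 355/em 460 nm) over first ~5 min. Ki(app) fitted with Morrison tight-binding model.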

Cathepsin S = Cathepsin S (Homo sapiens, UniProt P25774); assay: Inhibitory constant against human cathepsin S using Z-Val-Val-Arg-AMC substrate; conditions: read-out: Ki app
Chain of Cathepsin S (P25774 whole entry): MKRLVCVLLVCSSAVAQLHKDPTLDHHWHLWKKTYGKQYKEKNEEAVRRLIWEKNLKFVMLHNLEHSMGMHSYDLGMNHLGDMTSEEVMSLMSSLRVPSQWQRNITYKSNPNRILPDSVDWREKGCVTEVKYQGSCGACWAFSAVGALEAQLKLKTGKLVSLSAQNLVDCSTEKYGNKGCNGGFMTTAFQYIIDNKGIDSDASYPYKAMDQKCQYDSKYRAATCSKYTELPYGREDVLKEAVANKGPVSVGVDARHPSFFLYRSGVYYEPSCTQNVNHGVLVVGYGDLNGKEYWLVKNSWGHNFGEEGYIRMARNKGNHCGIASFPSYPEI
Summary of the method: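 Recombinant human cathepsin S at 500 pM in 50 mM MES pH 6.5, 2.5 mM β-mercaptoethanol, 2.5 mM EDTA, 100 mM NaCl, 0.001% BSA, 10% DMSO. 30 min enzyme–inhibitor preincubation at 21–24 °C, 8 inhibitor concentrations. Started with 60 μM Z-Val-Val-Arg-AMC; initial rates by AMC fluorescence (ex 355/em 460). Ki(app) by Morrison tight-binding fit.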

Osteoclast = assay: In vitro bone resorption in isolated rabbit osteoclasts; assay type: functional, cell-based; conditions: Oryctolagus cuniculus
Summary of the method: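 Bovine bone degraded by isolated rabbit osteoclasts; collagen degradation read by ELISA. 8-point dose–response curves; IC50 derived.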

Rattus norvegicus [2] = assay: Mean residence time in rat administered with 0.5 mg/kg, iv; assay type: functional, organism-based; design: dose 0.5 mg/kg
Summary of the method: (§1)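 Rats, three per study, cassette iv dosing of up to four compounds. Formulation DMSO (<20%), PEG 400 (<20%) and water at 0.5 mg/mL per compound, given at 1 mL/kg for 0.5 mg/kg per compound.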

[3] = Maximum concentration in rat administered with 0.5 mg/kg, iv; assay type: ADME, organism-based; design: dose 0.5 mg/kg, route intravenous; conditions: in vivo
Rattus norvegicus [4] = assay: Terminal half-life in rat administered with 0.5 mg/kg, iv; assay type: functional, organism-based; design: dose 0.5 mg/kg; summary of the method: as §1

| SMILES | Ki (Cathepsin B) [µM] | Ki [1] [µM] | Ki (Procathepsin L) [µM] | Ki (Cathepsin S) [µM] | IC50 (Osteoclast) [µM] | MRT (Rattus norvegicus [2]) [h] | Cmax [3] [nM] | T1/2 (Rattus norvegicus [4]) [h] |
| --- | --- | --- | --- | --- | --- | --- | --- | --- |
| N#CCNC(=O)C1(NC(=O)c2csc(-c3ccncc3)n2)CCCCC1 | 9.3 | 0.15 | > 150 | 4 |  |  |  |  |
| N#CCNC(=O)C1(NC(=O)OCc2ccccc2)CCCCC1 | 64 | 0.084 | 95 | 31 |  |  |  |  |
| N#CCNC(=O)C1(NC(=O)c2ccc(-c3ccc(-c4ccno4)cc3)cc2)CCCCC1 | 1.8 | 0.0054 | 0.42 | 2.5 | 0.037 |  |  |  |
| CC(C)N(C)C1CCN(c2nc(-c3ccc(C(=O)NC4(C(=O)NCC#N)CCCCC4)cc3)cs2)CC1 | 1.4 | 0.0016 | 15 | 3.2 | 0.011 | 2.02 | 430 | 1.92 |
| CCCN1CCN(c2ccc(C(=O)NC3(C(=O)NCC#N)CCCCC3)cc2)CC1 [BALICATIB] | 2.9 |  | 18 | 28 |  |  |  |  |
| CN1CCC(c2nc(-c3ccc(C(=O)NC4(C(=O)NCC#N)CCCCC4)cc3)cs2)CC1 | 1.4 | 0.0016 | 15 | 20 | 0.061 | 0.233 | 1430 | 0.717 |
| N#CCNC(=O)C1(NC(=O)c2ccc(Br)s2)CCCCC1 | 3.1 | 0.016 | 5.9 | 1.4 |  |  |  |  |
| CN(C)C1CCN(c2nc(-c3ccc(C(=O)NC4(C(=O)NCC#N)CCCCC4)cc3)cs2)C1 (centres undefined) | 1.7 | 0.00079 | 12 | 26 | 0.11 | 0.683 | 300 | 0.633 |
| C#Cc1ccc(C(=O)NC2(C(=O)NCC#N)CCCCC2)cc1 | 1.1 | 0.013 | 18 | 15 |  |  |  |  |
| N#CCNC(=O)[C@H](Cc1ccc2ccccc2c1)NC(=O)OCc1ccccc1 | 3 | 30 | 0.054 | 0.18 |  |  |  |  |
| CC(C[C@H](NC(=O)OCc1ccccc1)C(=O)NCC#N)C(F)(F)F (some centres undefined) | > 150 | 0.35 | 22 | 0.4 |  |  |  |  |
| CN1CCN(C(=O)c2ccc(C(=O)NC3(C(=O)NCC#N)CCCCC3)cc2)CC1 | 13 | 0.014 | > 150 | 110 |  |  |  |  |
| N#CCNC(=O)C1(NC(=O)c2cccc(-c3ccccc3)c2)CCCCC1 | 8.3 | 0.21 | 22 | 1.9 |  |  |  |  |
| CC(C)C[C@](C)(NC(=O)OCc1ccccc1)C(=O)NCC#N | > 150 | 1.8 | > 150 | 4.2 |  |  |  |  |
| CCCC[C@H](NC(=O)OCc1ccccc1)C(=O)NCC#N | > 150 | 0.49 | 37 | 0.86 |  |  |  |  |
| N#CCNC(=O)C1(NC(=O)OCc2ccccc2)CC1 | > 150 | > 150 | > 150 | > 150 |  |  |  |  |
| CC(C)(C)C[C@H](NC(=O)OCc1ccccc1)C(=O)NCC#N | 63 | 0.23 | 23 | 0.15 |  |  |  |  |
| N#CCNC(=O)C1(NC(=O)c2ccc(-c3csc(OC4CCNCC4)n3)cc2)CCCCC1 | 0.74 | 0.00057 | 11 | 68 | 0.043 | 1.23 | 1400 | 2.53 |
| C[C@@H](O)[C@H](NC(=O)OCc1ccccc1)C(=O)NCC#N | > 150 | 11 | 14 | 42 |  |  |  |  |
| CC(C)NC1CCN(c2nc(-c3ccc(C(=O)NC4(C(=O)NCC#N)CCCCC4)cc3)cs2)CC1 | 0.76 | 0.00059 | 12 | 33 | 0.019 | 2.42 | 660 | 2.55 |
| CN1CCN(Cc2nc(-c3ccc(C(=O)NC4(C(=O)NCC#N)CCCCC4)cc3)cs2)CC1 | 1.5 | 0.00094 | 19 | 42 | 0.06 | 1.25 | 430 | 1.28 |
| CN1CCC(N(C)c2ccc(-c3ccc(C(=O)NC4(C(=O)NCC#N)CCCCC4)cc3)cc2)C1 (centres undefined) | 0.34 | < 0.00025 | 2 | 8.7 | 0.033 |  |  |  |
| N#CCNC(=O)C1(NC(=O)c2ccc(-c3csc(N4CCOCC4)n3)cc2)CCCCC1 | 3.1 | 0.0023 | 74 | 13 | 0.035 | 0.467 | 1400 | 0.483 |

| SMILES | Ki (Cathepsin B) [µM] | Ki [1] [µM] | Ki (Procathepsin L) [µM] | Ki (Cathepsin S) [µM] | IC50 (Osteoclast) [µM] | MRT (Rattus norvegicus [2]) [h] | Cmax [3] [nM] | T1/2 (Rattus norvegicus [4]) [h] |
| --- | --- | --- | --- | --- | --- | --- | --- | --- |
| N#CCNC(=O)C1(NC(=O)c2ccc(-c3csc(CN4CCOCC4)n3)cc2)CCCCC1 | 3.8 | 0.0087 | 2.2 | 0.25 | 0.21 | 0.26 | 550 |  |
| CN1CCC(C)(c2nc(-c3ccc(C(=O)NC4(C(=O)NCC#N)CCCCC4)cc3)cs2)CC1 | 1.1 | 0.00095 | 7.6 | 30 | 0.046 | 2.33 | 440 | 2.28 |
| N#CCNC(=O)C1(NC(=O)c2ccc(Br)cc2)CCCCC1 | 2.3 | 0.018 | 17 | 10 |  |  |  |  |
| CN(C)c1ccc(-c2ccc(C(=O)NC3(C(=O)NCC#N)CCCCC3)cc2)cc1 | 0.68 | 0.002 | 3.2 | 5.7 |  |  |  |  |
| CC(C)C[C@@H](NC(=O)OCc1ccccc1)C(=O)NCC#N | > 150 | 13 | > 150 | 13.6 |  |  |  |  |
| N#CCNC(=O)C1(NC(=O)c2ccc(-c3csc(N4CCN(C5CCOCC5)CC4)n3)cc2)CCCCC1 | 0.84 | 0.00047 | > 150 | 17 | 0.008 | 0.983 | 490 | 1.07 |
| CN1CCN(N(C)c2nc(-c3ccc(C(=O)NC4(C(=O)NCC#N)CCCCC4)cc3)cs2)CC1 | 0.89 | 0.00025 | 8.9 | 21 | 0.011 | 1.03 | 470 | 1.53 |
| CN1CCN(c2ccc(C(=O)NC3(C(=O)NCC#N)CCCCC3)cc2)CC1 | 2.7 | 0.0015 | 9.6 | 16 |  |  |  |  |
| CC(C)C[C@H](NC(=O)OCc1ccccc1)C(=O)NCC#N | 123 | 0.0347 | 2.79 | 0.143 |  |  |  |  |
| N#CCNC(=O)C1(NC(=O)c2ccc(-c3ccccc3)cc2)CCCCC1 | 1.3 | 0.0062 | 23 | 8.8 |  |  |  |  |
| N#CCNC(=O)C1(NC(=O)CCc2ccccc2)CCCCC1 | 99 | 0.41 | > 150 | 34 |  |  |  |  |
| N#CCNC(=O)C1(NC(=O)c2ccc(N)cc2)CCCCC1 | 10 | 0.032 | 45 | 6.5 |  |  |  |  |
| N#CCNC(=O)C1(NC(=O)c2ccc(N3CCOCC3)cc2)CCCCC1 | 8.6 | 0.019 | 50 | 42 |  |  |  |  |
| CN1CCC[C@H]1COc1ccc(-c2ccc(C(=O)NC3(C(=O)NCC#N)CCCCC3)cc2)cc1 | 0.59 | < 0.00025 | 4 | 10 | 0.024 |  |  |  |
| COCCN1CCN(c2nc(-c3ccc(C(=O)NC4(C(=O)NCC#N)CCCCC4)cc3)cs2)CC1 | 1.3 | 0.00048 | 6.4 | 20 | 0.004 | 0.683 | 1780 | 1.97 |
| N#CCNC(=O)[C@@H](NC(=O)OCc1ccccc1)c1ccccc1 | > 150 | 17 | 88 | 3.5 |  |  |  |  |
| CC[C@H](C)[C@H](NC(=O)OCc1ccccc1)C(=O)NCC#N | 70 | 1.5 | 25 | 14 |  |  |  |  |
| CN1CCN(S(=O)(=O)c2ccc(C(=O)NC3(C(=O)NCC#N)CCCCC3)cc2)CC1 | 3.1 | 0.013 | 71 | 102 |  |  |  |  |
| CN(C)c1ccc(C(=O)NC2(C(=O)NCC#N)CCCCC2)cc1 | 5.2 | 0.0033 | 48 | 35 |  |  |  |  |
| N#CCNC(=O)C1(NC(=O)c2cccc(Br)c2)CCCCC1 | 7.9 | 0.23 | 7.9 | 6.2 |  |  |  |  |
| CC(C)(C)[C@H](NC(=O)OCc1ccccc1)C(=O)NCC#N | > 150 | 1.9 | > 150 | > 150 |  |  |  |  |
| N#CCNC(=O)C1(NC(=O)OCc2ccccc2)CCCC1 | 110 | 1.5 | > 150 | > 150 |  |  |  |  |
